Laboratory results from ChEMBL document CHEMBL1124369, “Pyrido[3,4-e]-1,2,4-triazines and related heterocycles as potential antifungal agents” (1989).
≈ marks a conversion by molar mass, not a printed value.

Experiments:
Diutina rugosa = experiment: Antifungal activity against Candida rugosa; type: functional
In short: (§1)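 Agar dilution MIC. Twofold serial drug dilutions in yeast nitrogen base medium with 1% dextrose, 0.15% asparagine and 1.5% agar. Agar surfaces inoculated using a Steers multiple inocula replicator, then incubated at 35 °C for 24-48 h. MIC was recorded as the lowest concentration inhibiting visible growth. Amphotericin B, miconazole and nystatin served as controls.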

Candida albicans [1] = experiment: Antifungal activity against Candida stellatoidea; type: functional; in short: as §1
Candida parapsilosis = experiment: Antifungal activity against Candida parapsilosis; type: functional; conditions: Lodderomyces parapsilosis; in short: as §1
Candida tropicalis [2] = experiment: Antifungal activity against Candida tropicalis; Range is 32-64; type: functional; in short: as §1
Kluyveromyces marxianus [3] = experiment: Antifungal activity against Candida pseudotropicalis; type: functional; in short: as §1
Candida albicans [4] = experiment: Antifungal activity against Candida albicans; Range is 32-64; type: functional; in short: as §1
Mucor fragilis = experiment: Antifungal activity against Mucor fragilis; type: functional; in short: as §1
Trichophyton benhamiae [5] = experiment: Antifungal activity against Trichophyton mentagrophytes; type: functional, trychophyton mentagrophytes; in short: as §1
Trichophyton rubrum [6] = experiment: Antifungal activity against Trichophyton rubrum; Range is 8-32; type: functional
Aspergillus niger [7] = experiment: Antifungal activity against Aspergillus niger; Range is 32-64; type: functional; in short: as §1
Candida albicans [8] = experiment: Antifungal activity against Candida albicans; type: functional; in short: as §1
Trichophyton benhamiae [9] = experiment: Antifungal activity against Trichophyton mentagrophytes; Range is 64-128; type: functional, trychophyton mentagrophytes; in short: as §1
Aspergillus niger [10] = experiment: Antifungal activity against Aspergillus niger; type: functional; in short: as §1
Trichophyton rubrum [11] = experiment: Antifungal activity against Trichophyton rubrum; Range is 32-64; type: functional; in short: as §1
Candida tropicalis [12] = experiment: Antifungal activity against Candida tropicalis; type: functional; in short: as §1
Trichophyton rubrum [13] = experiment: Antifungal activity against Trichophyton rubrum; Range is 16-32; type: functional; in short: as §1
Aspergillus niger [14] = experiment: Antifungal activity against Aspergillus niger; Range is 32-128; type: functional; in short: as §1
Kluyveromyces marxianus [15] = experiment: Antifungal activity against Candida pseudotropicalis; Range is 8-16; type: functional; in short: as §1
Trichophyton benhamiae [16] = experiment: Antifungal activity against Trichophyton mentagrophytes; Range is 8-32; type: functional, trychophyton mentagrophytes; in short: as §1
Candida tropicalis [17] = experiment: Antifungal activity against Candida tropicalis; Range is 4-16; type: functional; in short: as §1
Trichophyton rubrum [18] = experiment: Antifungal activity against Trichophyton rubrum; Range is 1-2; type: functional; in short: as §1
Trichophyton rubrum [19] = experiment: Antifungal activity against Trichophyton rubrum; Range is 64-128; type: functional
Candida tropicalis [20] = experiment: Antifungal activity against Candida tropicalis; Range is 16-32; type: functional; in short: as §1
Trichophyton rubrum [21] = experiment: Antifungal activity against Trichophyton rubrum; type: functional; in short: as §1
Candida albicans [22] = experiment: Antifungal activity against Candida albicans; Range is 16-32; type: functional; in short: as §1
Aspergillus niger [23] = experiment: Antifungal activity against Aspergillus niger; Range is 64-128; type: functional; in short: as §1
Kluyveromyces marxianus [24] = experiment: Antifungal activity against Candida pseudotropicalis; Range is 4-8; type: functional; in short: as §1
Trichophyton rubrum [25] = experiment: Antifungal activity against Trichophyton rubrum; Range is 2-4; type: functional; in short: as §1
Candida tropicalis [26] = experiment: Antifungal activity against Candida tropicalis; Range is 8-32; type: functional; in short: as §1
Trichophyton benhamiae [27] = experiment: Antifungal activity against Trichophyton mentagrophytes; Range is 4-8; type: functional, trychophyton mentagrophytes; in short: as §1
Candida albicans [28] = experiment: Antifungal activity against Candida albicans; Range is 8-16; type: functional; in short: as §1
Aspergillus niger [29] = experiment: Antifungal activity against Aspergillus niger; Range is 16-32; type: functional; in short: as §1
Trichophyton rubrum [30] = experiment: Antifungal activity against Trichophyton rubrum; Range is 4-8; type: functional; in short: as §1
Trichophyton benhamiae [31] = experiment: Antifungal activity against Trichophyton mentagrophytes; Range is 32-64; type: functional, trychophyton mentagrophytes; in short: as §1
Candida tropicalis [32] = experiment: Antifungal activity against Candida tropicalis; Range is 8-16; type: functional; in short: as §1

| MIC (Diutina rugosa) | MIC (Candida albicans [1]) | MIC (Candida parapsilosis) | MIC (Kluyveromyces marxianus [3]) | MIC (Mucor fragilis) | MIC (Trichophyton benhamiae [5]) | MIC (Candida albicans [8]) | MIC (Aspergillus niger [10]) | MIC (Candida tropicalis [12]) | SMILES | further results |
| --- | --- | --- | --- | --- | --- | --- | --- | --- | --- | --- |
| 64 µg/mL (≈ 367 µM) | 64 µg/mL (≈ 367 µM) | 64 µg/mL (≈ 367 µM) | 16 µg/mL (≈ 91.8 µM) | 64 µg/mL (≈ 367 µM) | 32 µg/mL (≈ 184 µM) |  |  |  | CCCc1nnc2ccncc2n1 | MIC (Candida tropicalis [2]): 32 µg/mL (≈ 184 µM); MIC (Candida albicans [4]): 32 µg/mL (≈ 184 µM); MIC (Trichophyton rubrum [6]): 8 µg/mL (≈ 45.9 µM); MIC (Aspergillus niger [7]): 32 µg/mL (≈ 184 µM) |
|  |  | 128 µg/mL (≈ 343 µM) | 128 µg/mL (≈ 343 µM) |  |  | 128 µg/mL (≈ 343 µM) | 128 µg/mL (≈ 343 µM) | 128 µg/mL (≈ 343 µM) | Cc1nc(C)c2nc(-c3ccc(F)cc3)nnc2c1NC(=O)c1ccccc1 | MIC (Trichophyton benhamiae [9]): 64 µg/mL (≈ 171 µM); MIC (Trichophyton rubrum [11]): 32 µg/mL (≈ 85.7 µM) |
| 64 µg/mL (≈ 367 µM) | 64 µg/mL (≈ 367 µM) |  |  | 16 µg/mL (≈ 91.8 µM) |  | 8 µg/mL (≈ 45.9 µM) |  | 32 µg/mL (≈ 184 µM) | Cc1cc2nnc(C)nc2c(C)n1 | MIC (Trichophyton rubrum [13]): 16 µg/mL (≈ 91.8 µM); MIC (Aspergillus niger [14]): 32 µg/mL (≈ 184 µM); MIC (Kluyveromyces marxianus [15]): 8 µg/mL (≈ 45.9 µM); MIC (Trichophyton benhamiae [16]): 8 µg/mL (≈ 45.9 µM) |
|  |  | 16 µg/mL (≈ 65.5 µM) | 8 µg/mL (≈ 32.8 µM) |  | 4 µg/mL (≈ 16.4 µM) | 16 µg/mL (≈ 65.5 µM) |  |  | Fc1ccc(-c2nnc3ccncc3n2)cc1F | MIC (Candida tropicalis [17]): 4 µg/mL (≈ 16.4 µM); MIC (Trichophyton rubrum [18]): 1 µg/mL (≈ 4.09 µM); MIC (Aspergillus niger [7]): 32 µg/mL (≈ 131 µM) |
|  |  | 128 µg/mL (≈ 603 µM) | 128 µg/mL (≈ 603 µM) |  |  | 128 µg/mL (≈ 603 µM) | 128 µg/mL (≈ 603 µM) | 128 µg/mL (≈ 603 µM) | CC1(C)N=Nc2c(cnc3ccccc23)N1 | MIC (Trichophyton benhamiae [9]): 64 µg/mL (≈ 302 µM); MIC (Trichophyton rubrum [19]): 64 µg/mL (≈ 302 µM) |
|  |  | 64 µg/mL (≈ 438 µM) | 8 µg/mL (≈ 54.7 µM) |  |  |  | 32 µg/mL (≈ 219 µM) |  | Cc1nccc2nncnc12 | MIC (Candida tropicalis [20]): 16 µg/mL (≈ 109 µM); MIC (Trichophyton rubrum [21]): 4 µg/mL (≈ 27.4 µM); MIC (Trichophyton benhamiae [16]): 8 µg/mL (≈ 54.7 µM); MIC (Candida albicans [22]): 16 µg/mL (≈ 109 µM) |
| > 128 µg/mL | > 128 µg/mL |  | 128 µg/mL (≈ 507 µM) | 64 µg/mL (≈ 254 µM) | 32 µg/mL (≈ 127 µM) | 128 µg/mL (≈ 507 µM) |  | 128 µg/mL (≈ 507 µM) | Cc1nc(C)c2nc(-c3ccncc3)nnc2c1N | MIC (Trichophyton rubrum [21]): 16 µg/mL (≈ 63.4 µM); MIC (Aspergillus niger [23]): 64 µg/mL (≈ 254 µM) |
| > 128 µg/mL | 128 µg/mL (≈ 549 µM) | 64 µg/mL (≈ 274 µM) |  | 128 µg/mL (≈ 549 µM) |  | 64 µg/mL (≈ 274 µM) | 128 µg/mL (≈ 549 µM) |  | N#Cc1ccc(-c2nnc3ccncc3n2)cc1 | MIC (Kluyveromyces marxianus [24]): 4 µg/mL (≈ 17.2 µM); MIC (Trichophyton rubrum [25]): 2 µg/mL (≈ 8.58 µM); MIC (Candida tropicalis [26]): 8 µg/mL (≈ 34.3 µM); MIC (Trichophyton benhamiae [27]): 4 µg/mL (≈ 17.2 µM) |
| 16 µg/mL (≈ 109 µM) | 32 µg/mL (≈ 219 µM) | 16 µg/mL (≈ 109 µM) | 8 µg/mL (≈ 54.7 µM) | 16 µg/mL (≈ 109 µM) | 16 µg/mL (≈ 109 µM) |  |  | 8 µg/mL (≈ 54.7 µM) | Cc1nnc2ccncc2n1 | MIC (Candida albicans [28]): 8 µg/mL (≈ 54.7 µM); MIC (Aspergillus niger [29]): 16 µg/mL (≈ 109 µM); MIC (Trichophyton rubrum [30]): 4 µg/mL (≈ 27.4 µM) |
|  |  | 64 µg/mL (≈ 340 µM) | 64 µg/mL (≈ 340 µM) |  |  | 64 µg/mL (≈ 340 µM) | 64 µg/mL (≈ 340 µM) | 64 µg/mL (≈ 340 µM) | CC(C)(C)c1nnc2ccncc2n1 | MIC (Trichophyton rubrum [13]): 16 µg/mL (≈ 85 µM); MIC (Trichophyton benhamiae [31]): 32 µg/mL (≈ 170 µM) |
| 32 µg/mL (≈ 154 µM) | 16 µg/mL (≈ 76.8 µM) | 16 µg/mL (≈ 76.8 µM) |  | > 128 µg/mL | 8 µg/mL (≈ 38.4 µM) | 16 µg/mL (≈ 76.8 µM) |  |  | c1ccc(-c2nnc3ccncc3n2)cc1 | MIC (Trichophyton rubrum [25]): 2 µg/mL (≈ 9.61 µM); MIC (Aspergillus niger [29]): 16 µg/mL (≈ 76.8 µM); MIC (Kluyveromyces marxianus [15]): 8 µg/mL (≈ 38.4 µM); MIC (Candida tropicalis [32]): 8 µg/mL (≈ 38.4 µM) |
| 16 µg/mL (≈ 70.7 µM) | 32 µg/mL (≈ 141 µM) | 32 µg/mL (≈ 141 µM) | 32 µg/mL (≈ 141 µM) | 64 µg/mL (≈ 283 µM) | 8 µg/mL (≈ 35.4 µM) | 32 µg/mL (≈ 141 µM) | 16 µg/mL (≈ 70.7 µM) | 32 µg/mL (≈ 141 µM) | Fc1ccccc1-c1nnc2ccncc2n1 | MIC (Trichophyton rubrum [25]): 2 µg/mL (≈ 8.84 µM) |
|  |  | 64 µg/mL (≈ 432 µM) | 64 µg/mL (≈ 432 µM) |  |  | 64 µg/mL (≈ 432 µM) |  | 64 µg/mL (≈ 432 µM) | CC1N=Nc2ncccc2N1 (configuration not stated) | MIC (Trichophyton benhamiae [31]): 32 µg/mL (≈ 216 µM); MIC (Trichophyton rubrum [6]): 8 µg/mL (≈ 54 µM); MIC (Aspergillus niger [7]): 32 µg/mL (≈ 216 µM) |
| 8 µg/mL (≈ 35.4 µM) | 8 µg/mL (≈ 35.4 µM) | 8 µg/mL (≈ 35.4 µM) | 8 µg/mL (≈ 35.4 µM) | 64 µg/mL (≈ 283 µM) |  |  |  |  | Fc1ccc(-c2nnc3ccncc3n2)cc1 | MIC (Candida albicans [28]): 8 µg/mL (≈ 35.4 µM); MIC (Trichophyton rubrum [21]): 4 µg/mL (≈ 17.7 µM); MIC (Aspergillus niger [29]): 16 µg/mL (≈ 70.7 µM); MIC (Trichophyton benhamiae [27]): 4 µg/mL (≈ 17.7 µM); MIC (Candida tropicalis [32]): 8 µg/mL (≈ 35.4 µM) |
| 16 µg/mL (≈ 80 µM) | 16 µg/mL (≈ 80 µM) |  |  | 8 µg/mL (≈ 40 µM) |  |  | 32 µg/mL (≈ 160 µM) | 32 µg/mL (≈ 160 µM) | FC(F)(F)c1nnc2ccncc2n1 | MIC (Kluyveromyces marxianus [15]): 8 µg/mL (≈ 40 µM); MIC (Candida albicans [22]): 16 µg/mL (≈ 80 µM) |
